Data published in ChEMBL document CHEMBL4425157, “New antibacterial agents: Hybrid bioisoster derivatives as potential E. coli FabH inhibitors” (Bioorg Med Chem Lett, 2016).
Values after ≈ are worked out from the molar mass of the structure shown. Active and inactive are the calls of the source. The calls are words filed in the database; no cut-off is given here.

Columns and labels:
[1] = tested on: Escherichia coli; assay: Antibacterial activity against Escherichia coli ATCC 25922 by broth microdilution method; format: functional
How it was run: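 MIC read by broth microdilution, run in duplicate.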

[2] = tested on: Staphylococcus aureus; assay: Antibacterial activity against Staphylococcus aureus ATCC 29213 by broth microdilution method; format: functional
[3] = tested on: Candida albicans; assay: Antifungal activity against Candida albicans ATCC 10231 by broth dilution method; format: functional
[4] = tested on: Vero; assay: Cytotoxicity against african green monkey Vero cells assessed as reduction in cell viability measured after 72 hrs by MTS assay; format: cell-based; conditions: Chlorocebus sabaeus
How it was run: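 Vero cells exposed to compounds, with viability read by MTS assay; IC50 derived from the viability data.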

[5] = Growth inhibition of african green monkey Vero cells at highest concentration measured after 72 hrs by MTS assay relative to control; format: cell-based; conditions: chlorocebus sabaeus, read-out: GI
How it was run: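 Vero cells in MTS viability assay; the value is the percentage growth inhibition at the highest compound concentration tested.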

[6] = Induction of nitrite formation at 100 uM measured after 1 hr in presence of L-cysteine by Griess assay; format: functional
How it was run: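 Compound at 100 µM incubated with 5 mM L-cysteine in 50 mM phosphate buffer pH 7.4/methanol (1:1), 1 h at 37 °C; aliquots taken and nitrite quantified by Griess reaction.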

Compound	MIC [1]	MIC [2]	MIC [3]	IC50 [4]	inhibition at 72 h [5]	Activity [6]
GENTAMICIN	< 0.02 µM	0.076 µM				
C[C@@H]1[C@H](O)[C@@H](C)/C=C/C=C/C=C/C=C/C=C/C=C/C=C/[C@H](O[C@@H]2O[C@H](C)[C@@H](O)[C@H](N)[C@@H]2O)C[C@@H]2O[C@](O)(C[C@@H](O)C[C@@H](O)[C@H](O)CC[C@@H](O)C[C@@H](O)CC(=O)O[C@H]1C)C[C@H](O)[C@H]2C(=O)O [AMPHOTERICIN B]			0.027 µM (≈ 0.025 µg/mL)			
Cc1c(/C=N/NS(=O)(=O)c2ccccc2)no[n+]1[O-]	10.7 µM (≈ 3.03 µg/mL)	> 100 µM	> 100 µM	> 100 µM	63.4%	inactive
Cc1c(/C=N/NS(=O)(=O)c2ccc([N+](=O)[O-])cc2)no[n+]1[O-]	> 300 µM	> 100 µM	> 100 µM	> 100 µM	0%	inactive
Cc1ccc(S(=O)(=O)N/N=C/c2no[n+]([O-])c2C)cc1	0.36 µM (≈ 0.107 µg/mL)	> 100 µM	> 100 µM	> 100 µM	8.38%	inactive
CO[C@H]1/C=C/O[C@@]2(C)Oc3c(C)c(O)c4c(O)c(c(/C=N/N5CCN(C)CC5)c(O)c4c3C2=O)NC(=O)/C(C)=C\C=C\[C@H](C)[C@H](O)[C@@H](C)[C@@H](O)[C@@H](C)[C@H](OC(C)=O)[C@@H]1C [RIFAMPIN]				> 100 µM	44.8%	
COc1ccc(S(=O)(=O)N/N=C/c2no[n+]([O-])c2C)cc1	77.8 µM (≈ 24.3 µg/mL)	> 100 µM	> 100 µM	> 100 µM	0%	inactive
CC1(C)S[C@@H]2[C@H](NC(=O)[C@H](N)c3ccccc3)C(=O)N2[C@H]1C(=O)O [AMPICILLIN]	9.59 µM (≈ 3.35 µg/mL)	1.1 µM (≈ 0.384 µg/mL)				
Cc1c(/C=N/NS(=O)(=O)c2ccc(C(C)(C)C)cc2)no[n+]1[O-]	287 µM (≈ 97.1 µg/mL)	> 100 µM	> 100 µM	> 100 µM	74.8%	inactive
